According to ChEMBL document CHEMBL1268916, “Second generation 2-pyridyl biphenyl amide inhibitors of the hedgehog pathway” (Bioorg Med Chem Lett, 2010):
Converted amounts (≈) assume the structure as drawn. The source made the active and inactive calls. No cut-off for these calls is given here.

How the values were obtained:
[1] = Inhibition of Hedgehog signaling in human HEPM cells assessed as reduction in receptor-mediated Gli1 mRNA expression by reporter gene assay; assay type: cell-based
[2] = Inhibition of Hedgehog signaling in mouse S12 cells assessed as reduction in receptor-mediated Gli1 mRNA expression by reporter gene assay; assay type: cell-based
Cytochrome P450 3A4 = Cytochrome P450 3A4 (Homo sapiens, UniProt P08684); assay: Inhibition of CYP3A4; assay type: ADME
Cytochrome P450 2C9 = Cytochrome P450 2C9 (Homo sapiens, UniProt P11712); assay: Inhibition of CYP2C9; assay type: ADME
[3] = Clearance in rat at 5 mg/kg, po or 1 mg/kg, iv; assay type: ADME, organism-based; conditions: in vivo
In short: (§1)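 Male rats received the TFA salt as a solution. The IV dose was 1 mg/kg in 80% PEG or in 5% DMSO/5% cremophor. The oral dose was 5 mg/kg in 60–80% PEG.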

[4] = Thermodynamic solubility at pH 1.0; assay type: physicochemical; conditions: buffer
[5] = Thermodynamic solubility at pH 6.5; assay type: physicochemical; conditions: buffer
Mus musculus [6] = assay: Inhibition of Hedgehog signaling in Calu-6 cells xenografted nude mouse PK/PD model assessed as reduction in Gli1 mRNA expression at 75 mg/kg, po bid for 5 days measured 4 hrs post last dose relative to untreated control; assay type: functional; conditions: Calu-6, po, in the assay text read “for 5 doses” for “for 5 days”
In short: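 Nude mice bearing established Calu-6 tumors got 75 mg/kg by oral gavage BID for five doses. Tumors were harvested 4 h after the last dose. Stromal (murine) Gli1 mRNA was measured and expressed relative to vehicle-treated tumors. Compound was given as free base or HCl salt, suspended in a methylcellulose/Tween or Labrafil-based formulation.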

[7] = Plasma concentration in Calu-6 cells xenografted nude mouse PK/PD model at 75 mg/kg, po bid for 5 days measured 4 hrs post last dose relative to untreated control; assay type: ADME, organism-based; parameters: dose 75 mg/kg, route oral
In short: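 Calu-6 tumor-bearing mice were dosed orally 75 mg/kg BID for five doses. Plasma was sampled 4 h after the last dose, at the same time as tumor harvest. Compound was given as free base or HCl salt, suspended in a methylcellulose/Tween or Labrafil-based vehicle.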

Mus musculus [8] = assay: Inhibition of Hedgehog signaling in Calu-6 cells xenografted nude mouse PK/PD model assessed as reduction in Gli1 mRNA expression at 75 mg/kg, po bid for 5 doses measured 4 hrs post last dose relative to untreated control; conditions: Calu-6, po
[9] = Volume of distribution at steady state in rat at 5 mg/kg, po or 1 mg/kg, iv; assay type: ADME, organism-based; conditions: in vivo, read-out: Vdss; in short: as §1
Mus musculus [10] = assay: Volume of distribution in Calu-6 cells xenografted nude mouse PK/PD model at 75 mg/kg, po bid for 5 days measured 4 hrs post last dose relative to untreated control; assay type: ADME, organism-based; parameters: dose 75 mg/kg, route oral; conditions: in vivo
Mus musculus [11] = assay: Antitumor activity in mouse medulloblastoma allograft model harboring tumors with activating mutations in Hh pathway (Ptch+/-) assessed as complete regression of tumor volume at 5 mg/kg, po bid; assay type: functional, organism-based; parameters: dose 5 mg/kg
In short: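 Spontaneous medulloblastomas from Ptch+/- mice passaged subcutaneously in nude mice. Once tumors were established, mice were dosed twice daily for 20 days at 5 mg/kg BID. Tumor volume was followed over time.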

[12] = Plasma concentration in Calu-6 cells xenografted nude mouse PK/PD model at 25 mg/kg, po bid for 5 days measured 6 hrs post last dose relative to untreated control; assay type: ADME, organism-based; parameters: dose 25 mg/kg, route oral
Mus musculus [13] = assay: Inhibition of Hedgehog signaling in Calu-6 cells xenografted nude mouse PK/PD model assessed as reduction in Gli1 mRNA expression at 25 mg/kg, po bid for 5 days measured 4 hrs post last dose relative to untreated control; assay type: functional

Sequence of Cytochrome P450 2C9 (P11712 whole entry): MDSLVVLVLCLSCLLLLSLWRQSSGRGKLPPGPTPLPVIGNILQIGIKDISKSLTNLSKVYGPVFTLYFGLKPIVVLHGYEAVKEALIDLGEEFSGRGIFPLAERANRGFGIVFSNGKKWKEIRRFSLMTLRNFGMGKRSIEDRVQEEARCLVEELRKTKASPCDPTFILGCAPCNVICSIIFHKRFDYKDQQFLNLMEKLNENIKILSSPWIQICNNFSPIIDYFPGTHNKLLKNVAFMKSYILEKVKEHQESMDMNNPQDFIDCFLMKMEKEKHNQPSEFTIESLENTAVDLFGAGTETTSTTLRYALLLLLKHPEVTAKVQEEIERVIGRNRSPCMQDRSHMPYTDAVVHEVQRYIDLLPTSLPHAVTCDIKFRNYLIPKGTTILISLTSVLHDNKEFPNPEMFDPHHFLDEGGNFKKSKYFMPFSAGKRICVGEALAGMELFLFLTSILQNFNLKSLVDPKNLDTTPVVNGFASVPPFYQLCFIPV
Sequence of Cytochrome P450 3A4 (P08684 whole entry): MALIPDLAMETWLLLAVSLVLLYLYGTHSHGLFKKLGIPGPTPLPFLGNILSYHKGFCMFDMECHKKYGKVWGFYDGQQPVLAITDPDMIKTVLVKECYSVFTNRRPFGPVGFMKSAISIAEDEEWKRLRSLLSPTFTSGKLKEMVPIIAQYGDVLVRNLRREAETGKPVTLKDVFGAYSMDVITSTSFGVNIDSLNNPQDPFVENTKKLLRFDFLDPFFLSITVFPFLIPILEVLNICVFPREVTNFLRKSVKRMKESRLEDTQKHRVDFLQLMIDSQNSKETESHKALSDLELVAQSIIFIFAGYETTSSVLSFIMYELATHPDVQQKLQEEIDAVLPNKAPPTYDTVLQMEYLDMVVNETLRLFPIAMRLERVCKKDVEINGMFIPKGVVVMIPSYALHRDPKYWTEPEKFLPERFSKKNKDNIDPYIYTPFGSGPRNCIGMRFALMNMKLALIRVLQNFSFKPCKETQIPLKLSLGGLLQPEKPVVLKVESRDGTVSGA

Row | Structure (SMILES) | IC50 [1] [µM] | IC50 [2] [µM] | IC50 (Cytochrome P450 3A4) [µM] | IC50 (Cytochrome P450 2C9) [µM] | clearance [3] [mL/min/kg] | solubility thermodynamic [4] [µg/mL] | solubility thermodynamic [5] [µg/mL] | inhibition in vivo at 75 mg/kg (Mus musculus [6]) [%] | concentration at 4 h [7] [µM] | inhibition in vivo at 75 mg/kg (Mus musculus [8]) [%] | Vd [9] [L/kg] | Vd (Mus musculus [10]) [L/kg] | inhibition (Mus musculus [11]) | concentration at 6 h [12] [µM] | inhibition in vivo at 25 mg/kg (Mus musculus [13]) [%]
1 | CCN1CCN(c2ccc(C(=O)Nc3ccc(Cl)c(-c4ccccn4)c3)c(C)n2)CC1 | 0.005 | 0.16 | > 20 | > 20 |  |  |  |  |  |  |  |  |  |  | 
2 | Cc1nc(NCCO)ccc1C(=O)Nc1ccc(Cl)c(-c2ccccn2)c1 | 0.023 | 0.062 | > 20 | > 20 |  |  |  |  |  |  |  |  |  |  | 
3 | O=C(Nc1ccc(Cl)c(-c2ccccn2)c1)c1ccc(C(=O)N2CCS(=O)(=O)CC2)cc1Cl | 0.005 | 0.033 | > 20 | 9 | 35 | 4300 (≈ 8530 µM) | 60 (≈ 119 µM) |  |  |  |  |  |  |  | 
4 | Cc1nc(NCC(C)C)ccc1C(=O)Nc1ccc(Cl)c(-c2ccccn2)c1 | 0.014 | 0.053 | 19 | 0.5 |  |  |  |  |  |  |  |  |  |  | 
5 | CS(=O)(=O)Cc1ccc(C(=O)Nc2ccc(Cl)c(-c3ccccn3)c2)c(Cl)c1 | 0.001 | 0.003 | > 20 | 16 | 5.5 | 110 (≈ 253 µM) | 3 (≈ 6.89 µM) | 0 | 0.3 |  |  |  |  |  | 
6 | CS(=O)(=O)Nc1ccc(C(=O)Nc2ccc(Cl)c(-c3ccccn3)c2)c(Cl)c1 | 0.002 | 0.017 | > 20 | 8 | 2.4 | 910 (≈ 2090 µM) | 1 (≈ 2.29 µM) |  | 2.2 | 25 |  |  |  |  | 
7 | CC(=O)N1CCN(c2ccc(C(=O)Nc3ccc(Cl)c(-c4ccccn4)c3)c(C)n2)CC1 | 0.005 | 0.022 | > 20 | 16 | 2 | 3200 (≈ 7110 µM) | 6 (≈ 13.3 µM) | 80 | 22 |  | 0.38 |  |  |  | 
8 | O=C(Nc1ccc(Cl)c(-c2ccccn2)c1)c1ccc(-n2cncn2)nc1 | 0.008 | 0.047 | 0.2 | 0.2 | 4 | 4000 (≈ 10600 µM) | 8 (≈ 21.2 µM) |  |  |  | 1.4 |  |  |  | 
9 | Cc1nc(C(F)(F)F)ccc1C(=O)Nc1ccc(Cl)c(-c2ccccn2)c1 | 0.015 | 0.042 | > 20 | > 20 | 4.5 | 1000 (≈ 2550 µM) | 2 (≈ 5.1 µM) | 40 | 15 |  | 0.95 |  |  |  | 
10 | O=C(NCc1ccccc1)c1ccc(C(=O)Nc2ccc(Cl)c(-c3ccccn3)c2)c(Cl)c1 | 0.001 | 0.007 | > 20 | 1.2 |  |  |  |  |  |  |  |  |  |  | 
11 | Cc1ncn(-c2ccc(C(=O)Nc3ccc(Cl)c(-c4ccccn4)c3)c(C)n2)n1 | 0.008 | 0.067 | > 20 | > 20 | 0.7 | 900 (≈ 2220 µM) | 6 (≈ 14.8 µM) |  | 150 | 50 | 0.24 | 0.15 |  |  | 
12 | O=C(NCc1ccccn1)c1ccc(C(=O)Nc2ccc(Cl)c(-c3ccccn3)c2)c(Cl)c1 | 0.0004 | 0.004 | > 20 | 4.5 | 6.7 | 4300 (≈ 9010 µM) | 3 (≈ 6.28 µM) |  |  |  |  |  | Active | 1.7 | 90
13 | CS(=O)(=O)c1ccc(C(=O)Nc2ccc(Cl)c(-c3ccccn3)c2)c(Cl)c1 [VISMODEGIB] | 0.003 | 0.013 | > 20 | > 20 | 3.7 | 3500 (≈ 8310 µM) | 10 (≈ 23.7 µM) | 90 |  |  |  |  |  |  | 
14 | NS(=O)(=O)c1ccc(C(=O)Nc2ccc(Cl)c(-c3ccccn3)c2)c(Cl)c1 | 0.005 | 0.035 | > 20 | > 20 |  |  |  |  |  |  |  |  |  |  | 
